# Measurements from different studies.
# Each line is one published result; the experiments were not run side by side.
# Organism: Candida albicans
# Observed: microbial growth
SMILES,assay,system,conditions,measurement,result
Cc1nn(-c2ccccc2)c2c1C(c1ccc([N+](=O)[O-])cc1)N(C(=O)c1ccncc1)N2 (centres unmarked),,MTCC183,,MIC,> 100 µg/mL
COc1cc(Cc2cnc(N)nc2N)cc(OC)c1OC,broth dilution,SC5314,,MIC,64 µg/mL
Cc1c(C(N)=S)c(N)n(N)c(=O)c1C#N,well diffusion,ATCC10231,500 µg/mL,inhibition zone,19 mm
Cc1nn(-c2ccccc2)c2c1C(c1ccc(Cl)cc1)N(C(=O)c1ccncc1)N2 (centres unmarked),,MTCC183,,MIC,0.25 µg/mL
O=C(C=Cc1ccc(O)c(O)c1)OCCc1ccccc1,broth dilution,SC5314,,MIC,8 µg/mL
N#Cc1c(-c2ccc(OCc3ccccc3)cc2)c(C(N)=S)c(N)n(N)c1=O,well diffusion,ATCC10231,500 µg/mL,inhibition zone,10 mm
OC(Cn1cncn1)(Cn1cncn1)c1ccc(F)cc1F,broth dilution,SC5314,48 h,MIC50,0.8 µM
N#Cc1c(-c2ccc(Cl)cc2Cl)c(C(N)=O)c(N)n(N)c1=O,well diffusion,ATCC10231,500 µg/mL,inhibition zone,9 mm
CC1CCC(C(C)C)C(OC(=O)C=Cc2ccc(O)c(O)c2)C1 (centres unmarked),broth dilution,SC5314,,MIC,8 µg/mL
Cc1nn(-c2ccccc2)c2c1C(c1ccc(N(C)C)cc1)N(C(=O)c1ccncc1)N2 (centres unmarked),,MTCC183,,MIC,32 µg/mL
CC(C)NCC(COc1cccc2ccccc12)OC(=O)C=Cc1ccc(O)c(O)c1 (centres unmarked),broth dilution,SC5314,,MIC,16 µg/mL
CC(=O)Oc1ccc(-c2c(C(N)=O)c(N)n(N)c(=O)c2C#N)cc1,well diffusion,ATCC10231,500 µg/mL,inhibition zone,12 mm
Cc1nn(-c2ccccc2)c2c1C(c1c[nH]c3ccccc13)N(C(=O)c1ccncc1)N2 (centres unmarked),,MTCC183,,MIC,32 µg/mL
COC1=CC(=O)c2ccccc2C1=O,broth dilution,ATCC60193,24 h,MIC,25 µg/mL
CC(=O)N1CCN(c2ccc(OCC3COC(Cn4ccnc4)(c4ccc(Cl)cc4Cl)O3)cc2)CC1 (centres unmarked),well diffusion,ATCC10231,500 µg/mL,inhibition zone,24 mm
OC(Cn1cncn1)(Cn1cncn1)c1ccc(F)cc1F,broth dilution,SC5314,,MIC,0.25 µg/mL
Cc1nn(-c2ccccc2)c2c1C(c1ccc(O)cc1)N(C(=O)c1ccncc1)N2 (centres unmarked),,MTCC183,,MIC,64 µg/mL
